Experimental data taken from PMC6456254 (ACS chemical neuroscience, 2018).

Assays:
M1 [1] = details: cited from earlier work
M2 and M4 = details: cited from earlier work
Solubility in SGF = assay type: physicochemical; details: pH 1.6
[2] = Predicted hepatic clearance, rat; assay type: in vitro ADME
[3] = Predicted hepatic clearance, human; assay type: in vitro ADME
human M2−5 = assay: PAM selectivity versus human M2-5; assay type: cell-based; details: read-out: EC50 vs human M2−5
rat M1 = molecular target: T1, rat M1 (Rattus norvegicus, UniProt P08482); assay: Rat M1 functional assay in high expressing M1 cell line; assay type: cell-based; details: rat M1, up to 30 μM
T1 sequence (P08482 1-460): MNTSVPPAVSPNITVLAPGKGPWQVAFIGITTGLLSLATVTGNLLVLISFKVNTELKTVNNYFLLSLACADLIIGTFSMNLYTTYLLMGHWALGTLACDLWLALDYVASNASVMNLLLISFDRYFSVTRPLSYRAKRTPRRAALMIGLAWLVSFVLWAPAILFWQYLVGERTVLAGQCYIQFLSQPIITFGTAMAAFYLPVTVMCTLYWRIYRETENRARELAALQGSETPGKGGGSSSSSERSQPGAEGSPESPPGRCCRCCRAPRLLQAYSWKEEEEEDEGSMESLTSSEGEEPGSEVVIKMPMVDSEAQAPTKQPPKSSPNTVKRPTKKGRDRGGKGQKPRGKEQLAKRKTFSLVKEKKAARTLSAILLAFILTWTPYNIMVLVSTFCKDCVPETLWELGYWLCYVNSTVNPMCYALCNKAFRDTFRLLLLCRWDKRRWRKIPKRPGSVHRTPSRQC
Procedure, shortened: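 Calcium mobilization in CHO cells expressing rat M1. Agonist mode adds no exogenous acetylcholine, and EC50 is derived from the response. PAM mode is run with a fixed EC20 concentration of acetylcholine. Values are means from three independent experiments, each performed in triplicate.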

M1 [4] = assay type: cell-based; details: high expressing recombinant cell lines, species not stated
[5] = Fraction unbound in human plasma; assay type: in vitro ADME
[6] = Fraction unbound in rat plasma; assay type: in vitro ADME

COc1ccc(Cn2cc(C(=O)O)c(=O)c3ccccc32)cc1 [compound 1, BQCA]
mode of M1 pharmacology (M1 [1]): highly potent and robust M1 ago-PAM

O=C1C(=O)N(Cc2ccc(Br)cc2)c2ccccc21 [compound 9, VU0119498]
M1 agonist activity (M1 [1]; HTS hit): virtually no detectable M1 agonist activity | activity at M2 and M4 (M2 and M4): inactive

VU0451725 [compound 10]
solubility (Solubility in SGF): < 5 µg/mL

VU6005877 [24c]
predicted hepatic clearance, rat CLhep [2]: 31.7 mL/min/kg | predicted hepatic clearance, human CLhep [3]: 13.6 mL/min/kg | CLp (In vivo rat PK): 7.3 mL/min/kg | EC50 (human M2−5): > 30 µM | agonist activity in high-expressing M1 cell line (rat M1): no agonist activity | M1 agonism (M1 [4]): devoid of M1 agonism | fraction unbound in plasma, human fu [5]: 0.01 | fraction unbound in plasma, rat fu [6]: 0.016
